What was measured:
[1] = Inhibition of Sonic-induced hedgehog signalling in mouse NIH3T3 cells after 48 hrs by Gli-luciferase reporter assay; type: cell-based; settings: NIH3T3, 48 h
Procedure, shortened: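 NIH3T3 cells stably carrying a Gli-luciferase reporter were kept in DMEM with 10% FBS and 1 µg/mL puromycin, then seeded at 2×10^4 cells/well overnight at 37 °C. Compounds at 0.05–300 nM (8 concentrations) were added in medium with 0.5% FBS and 0.7 µg/mL Sonic Hh agonist, n=4 wells, for 48 h. Readout was the Firefly/Renilla luciferase ratio in lysates.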

[2] = Mean resident time (0 to t) in Sprague-Dawley rat at 1 mg/kg, iv by LC/MS/MS analysis; type: ADME, organism-based; settings: in vivo
Procedure, shortened: (§1)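 Male SD rats, 180–240 g, 3 per compound; single dose of 1 mg/kg iv or 5 mg/kg po, dosing volume 5 mL/kg. Blood was sampled from 2 min to 24 h and centrifuged at 4 °C. Plasma underwent protein precipitation, then LC/MS/MS in SRM mode with an internal standard. Parameters were derived by noncompartmental analysis.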

[3] = Clearance in Sprague-Dawley rat at 1 mg/kg, iv by LC/MS/MS analysis; type: ADME, organism-based; settings: in vivo; procedure, shortened: as §1
[4] = Mean resident time (0 to t) in Sprague-Dawley rat at 5 mg/kg, po by LC/MS/MS analysis; type: ADME, organism-based; settings: in vivo; procedure, shortened: as §1
[5] = Clearance in Sprague-Dawley rat at 5 mg/kg, po by LC/MS/MS analysis; type: ADME, organism-based; settings: in vivo; procedure, shortened: as §1
LS174T [6] = experiment: Antitumor activity against human LS174T cells xenografted in BALB/C mouse assessed as tumor weight inhibition at 75 mg/kg, qd administered for 10 days measured twice per week; type: functional; settings: 240 h, read-out: TGI
Procedure, shortened: (§2)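 Male BALB/c nude mice, 18–20 g, kept under SPF conditions. LS-174T cells at 2.5×10^7 cells/mL were injected s.c. into the right flank, and tumors were grown to about 100 mm3. Mice were randomized, n=6 treated and n=9 vehicle. Oral dosing ran qd or bid for 10 days; vehicle controls got the same volume of solvent. Tumor volume = length×width²/2, measured twice weekly. IR = (control − treated)/control for tumor weight or volume at day 10.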

LS174T [7] = experiment: Antitumor activity against human LS174T cells xenografted in BALB/C mouse assessed as tumor weight inhibition at 37.5 mg/kg, qd administered for 10 days measured twice per week; type: functional; settings: 240 h, read-out: TGI; procedure, shortened: as §2
[8] = AUC (0 to t) in Sprague-Dawley rat at 1 mg/kg, iv by LC/MS/MS analysis; type: ADME, organism-based; settings: in vivo
Procedure, shortened: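 Male SD rats, 3 per compound, 180–240 g, single iv dose at 1 mg/kg, dosing volume 5 mL/kg. Blood sampled at 2, 5, 15, 30 min and 1, 2, 4, 6, 8, 10, 24 h, then centrifuged at 4 °C. Plasma protein-precipitated and analysed by LC/MS/MS in SRM mode with internal standard. AUC(0-t) obtained by noncompartmental analysis.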

[9] = Cmax in Sprague-Dawley rat at 1 mg/kg, iv by LC/MS/MS analysis; type: ADME, organism-based; set-up: dose 1 mg/kg, route intravenous; settings: in vivo; procedure, shortened: as §1
[10] = Antiproliferative activity against human PC3 cells after 72 hrs by CellTiter-Glo luminescent cell viability assay; type: functional, cell-based; settings: PC-3, 72 h
Procedure, shortened: (§3)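 Cells were grown in DMEM with 10% FBS, seeded at a density suited to each line, and left 24 h at 37 °C. Compounds were prepared in DMSO, diluted in medium over a concentration series starting at 100 µM, and applied for 72 h. CellTiter-Glo reagent was added for 30 min at room temperature before reading luminescence. IC50 came from four-parameter curve fitting.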

[11] = Cmax in Sprague-Dawley rat at 5 mg/kg, po by LC/MS/MS analysis; type: ADME, organism-based; set-up: dose 5 mg/kg, route oral; settings: in vivo; procedure, shortened: as §1
Mus musculus [12] = experiment: Toxicity in BALB/C mouse xenografted with human LS174T cells assessed as loss of body weight at 37.5 to 150 mg/kg, qd administered for 10 days measured twice per week; type: organism-based; settings: in vivo, 240 h
Procedure, shortened: (§4)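 Male BALB/C nude mice (18–20 g) kept under SPF conditions. LS-174T cells at 2.5×10^7 cells/mL injected subcutaneously into the right flank. Once tumors reached about 100 mm3, mice were randomized to groups of 6 (vehicle group n = 9) and dosed orally once or twice daily for 10 days. Controls received solvent. Body weight and tumor volume were measured twice weekly and deaths recorded.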

[13] = Antiproliferative activity against human BxPC3 cells after 72 hrs by CellTiter-Glo luminescent cell viability assay; type: functional, cell-based; settings: BXPC-3, 72 h; procedure, shortened: as §3
LS174T [14] = experiment: Antiproliferative activity against human LS174T cells after 72 hrs by CellTiter-Glo luminescent cell viability assay; type: functional, cell-based; procedure, shortened: as §3
[15] = Half life in Sprague-Dawley rat at 5 mg/kg, po by LC/MS/MS analysis; type: ADME, organism-based; settings: in vivo; procedure, shortened: as §1
[16] = AUC (0 to t) in Sprague-Dawley rat at 5 mg/kg, po by LC/MS/MS analysis; type: ADME, organism-based; settings: in vivo; procedure, shortened: as §1
LS174T [17] = experiment: Antitumor activity against human LS174T cells xenografted in BALB/C mouse assessed as tumor volume inhibition at 75 mg/kg, bid administered for 10 days measured twice per week; settings: 240 h, read-out: TGI
Mus musculus [18] = experiment: Toxicity in BALB/C mouse xenografted with human LS174T cells assessed as mortality at 37.5 to 150 mg/kg, qd administered for 10 days; type: organism-based; settings: in vivo, 240 h; procedure, shortened: as §4
[19] = Oral bioavailability in Sprague-Dawley rat at 5 mg/kg; type: ADME, organism-based; settings: in vivo; procedure, shortened: as §1
LS174T [20] = experiment: Antitumor activity against human LS174T cells xenografted in BALB/C mouse assessed as tumor volume inhibition at 150 mg/kg, qd administered for 10 days measured twice per week; type: functional; settings: 240 h, read-out: TGI; procedure, shortened: as §2
[21] = Half life in Sprague-Dawley rat at 1 mg/kg, iv by LC/MS/MS analysis; type: ADME, organism-based; settings: in vivo; procedure, shortened: as §1
Mus musculus [22] = experiment: Toxicity in BALB/C mouse xenografted with human LS174T cells assessed as loss of body weight at 75 mg/kg, bid administered for 10 days measured twice per week; type: organism-based; settings: in vivo, 240 h; procedure, shortened: as §4
LS174T [23] = experiment: Antitumor activity against human LS174T cells xenografted in BALB/C mouse assessed as tumor volume inhibition at 37.5 mg/kg, qd administered for 10 days measured twice per week; type: functional; settings: 240 h, read-out: TGI; procedure, shortened: as §2
LS174T [24] = experiment: Antitumor activity against human LS174T cells xenografted in BALB/C mouse assessed as tumor weight inhibition at 75 mg/kg, bid administered for 10 days measured twice per week; type: functional; settings: 240 h, read-out: TGI; procedure, shortened: as §2
Mus musculus [25] = experiment: Toxicity in BALB/C mouse xenografted with human LS174T cells assessed as mortality at 75 mg/kg, bid administered for 10 days; type: organism-based; settings: in vivo, 240 h; procedure, shortened: as §4
LS174T [26] = experiment: Antitumor activity against human LS174T cells xenografted in BALB/C mouse assessed as tumor volume inhibition at 75 mg/kg, qd administered for 10 days measured twice per week; type: functional; settings: 240 h, read-out: TGI; procedure, shortened: as §2
LS174T [27] = experiment: Antitumor activity against human LS174T cells xenografted in BALB/C mouse assessed as tumor weight inhibition at 150 mg/kg, qd administered for 10 days measured twice per week; type: functional; settings: 240 h, read-out: TGI; procedure, shortened: as §2
[28] = Apparent volume of distribution in Sprague-Dawley rat at 1 mg/kg, iv by LC/MS/MS analysis; settings: in vivo
Rattus norvegicus = experiment: Apparent volume of distribution in Sprague-Dawley rat at 5 mg/kg, po by LC/MS/MS analysis; settings: in vivo

Structure (SMILES) | IC50 [1] | MRT last [2] | clearance [3] | AUC(0-t) [8] | Cmax [9] | half-life [21] | Vd [28] | MRT last [4] | CL/F [5] | Cmax [11] | half-life [15] | AUC(0-t) [16] | bioavailability [19] | other results
Cc1ccc(CN(C)C)cc1NC(=O)c1ccc(Nc2nccc(-c3ccc(OC(F)(F)F)cc3)n2)cc1 | 3.04 nM | – | – | – | – | – | – | – | – | – | – | – | – | –
Cc1ccc(CN2CCOCC2)cc1NC(=O)c1ccc(Nc2nccc(-c3ccc(OC(F)(F)F)cc3)n2)cc1 | 0.89 nM | 4.22 h | 6.69 mL/min/kg | 2440 ng·h/mL | 1200 ng/mL | 4.96 h | 2.87 L/kg | 6.98 h | 12.3 mL/min/kg | 635 ng/mL | 6.68 h | 6220 ng·h/mL | 42% | inhibition in vivo at 75 mg/kg (LS174T [6]): 9.9%; inhibition in vivo at 37.5 mg/kg (LS174T [7]): 10.2%; IC50 [10]: 14800 nM; Activity (Mus musculus [12]): Non-toxic; IC50 [13]: 35400 nM; IC50 (LS174T [14]): 12200 nM; inhibition in vivo at 75 mg/kg (LS174T [17]): 42.9%; Activity (Mus musculus [18]): Non-toxic; inhibition in vivo at 150 mg/kg (LS174T [20]): 38.9%; Activity (Mus musculus [22]): Non-toxic; inhibition in vivo at 37.5 mg/kg (LS174T [23]): 33%; inhibition in vivo at 75 mg/kg (LS174T [24]): 23.3%; Activity (Mus musculus [25]): Non-toxic; inhibition in vivo at 75 mg/kg (LS174T [26]): 23.2%; inhibition in vivo at 150 mg/kg (LS174T [27]): 21.1%; Vd(app) (Rattus norvegicus): 7.12872 L/kg
O=C(Nc1cccc(CN2CCOCC2)c1)c1ccc(Nc2nccc(-c3ccc(OC(F)(F)F)cc3)n2)cc1 | 0.56 nM | 1.53 h | 21.5 mL/min/kg | 769 ng·h/mL | 915 ng/mL | 3.59 h | 6.33 L/kg | – | – | – | – | – | – | –
Cc1ccc(CN2CCCCC2)cc1NC(=O)c1ccc(Nc2ncc(F)c(-c3ccc(OC(F)(F)F)cc3)n2)cc1 | 3.12 nM | – | – | – | – | – | – | – | – | – | – | – | – | –
Cc1c(C(=O)Nc2ccc(N3C[C@@H](C)O[C@@H](C)C3)nc2)cccc1-c1ccc(OC(F)(F)F)cc1 [SONIDEGIB] | 5.5 nM | 1.58 h | 7.69 mL/min/kg | 2200 ng·h/mL | 1930 ng/mL | 1.43 h | 0.955 L/kg | 5.4 h | 9.72 mL/min/kg | 1400 ng/mL | 4.01 h | 8830 ng·h/mL | 80.6% | Vd(app) (Rattus norvegicus): 3.40593 L/kg
CS(=O)(=O)c1ccc(C(=O)Nc2ccc(Cl)c(-c3ccccn3)c2)c(Cl)c1 [VISMODEGIB] | 7.2 nM | – | – | – | – | – | – | 3.93 h | 4.68 mL/min/kg | 3640 ng/mL | 2.46 h | 22400 ng·h/mL | > 100% | IC50 [10]: 66800 nM; IC50 [13]: 48000 nM; IC50 (LS174T [14]): 45800 nM; inhibition in vivo at 75 mg/kg (LS174T [24]): 11.8%; Activity (Mus musculus [25]): Non-toxic

Second part, led by results:

IC50 [1] | MRT last [2] | clearance [3] | AUC(0-t) [8] | Cmax [9] | half-life [21] | Vd [28] | Structure (SMILES) | MRT last [4] | CL/F [5] | Cmax [11] | half-life [15] | AUC(0-t) [16] | bioavailability [19] | other results
5.16 nM | – | – | – | – | – | – | Cc1ccc(CN2CCCC2)cc1NC(=O)c1ccc(Nc2ncc(F)c(-c3ccc(OC(F)(F)F)cc3)n2)cc1 | – | – | – | – | – | – | –
0.97 nM | – | – | – | – | – | – | Cc1ccc(CN2CCN(C)CC2)cc1NC(=O)c1ccc(Nc2nccc(-c3ccc(OC(F)(F)F)cc3)n2)cc1 | – | – | – | – | – | – | –
1.83 nM | – | – | – | – | – | – | Cc1ccc(CN2CCCC2)cc1NC(=O)c1ccc(Nc2nccc(-c3ccc(OC(F)(F)F)cc3)n2)cc1 | – | – | – | – | – | – | –
